Assay results from ChEMBL document CHEMBL1132274, “2,7-Disubstituted amidofluorenone derivatives as inhibitors of human telomerase” (J Med Chem, 1999).
The source made the active and inactive calls. The rule behind the calls is not given here.

Legend:
[1] = target: Telomerase reverse transcriptase (Homo sapiens, UniProt O14746); assay: Inhibitory activity against telomerase
Summary of the method: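 Modified TRAP with extract from exponentially growing A2780 ovarian carcinoma cells. Telomerase then inactivated at 80 °C for 5 min, CX primer and Taq added, 31 PCR cycles. Products analysed by denaturing PAGE with phosphorimaging/autoradiography, or by filter scintillation counting.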

[2] = target: DNA polymerase I, thermostable (Thermus aquaticus) (UniProt P19821); assay: Inhibitory activity against taq polymerase at 10 uM; No inhibition
Sequence of DNA polymerase I, thermostable (Thermus aquaticus) (P19821 whole entry): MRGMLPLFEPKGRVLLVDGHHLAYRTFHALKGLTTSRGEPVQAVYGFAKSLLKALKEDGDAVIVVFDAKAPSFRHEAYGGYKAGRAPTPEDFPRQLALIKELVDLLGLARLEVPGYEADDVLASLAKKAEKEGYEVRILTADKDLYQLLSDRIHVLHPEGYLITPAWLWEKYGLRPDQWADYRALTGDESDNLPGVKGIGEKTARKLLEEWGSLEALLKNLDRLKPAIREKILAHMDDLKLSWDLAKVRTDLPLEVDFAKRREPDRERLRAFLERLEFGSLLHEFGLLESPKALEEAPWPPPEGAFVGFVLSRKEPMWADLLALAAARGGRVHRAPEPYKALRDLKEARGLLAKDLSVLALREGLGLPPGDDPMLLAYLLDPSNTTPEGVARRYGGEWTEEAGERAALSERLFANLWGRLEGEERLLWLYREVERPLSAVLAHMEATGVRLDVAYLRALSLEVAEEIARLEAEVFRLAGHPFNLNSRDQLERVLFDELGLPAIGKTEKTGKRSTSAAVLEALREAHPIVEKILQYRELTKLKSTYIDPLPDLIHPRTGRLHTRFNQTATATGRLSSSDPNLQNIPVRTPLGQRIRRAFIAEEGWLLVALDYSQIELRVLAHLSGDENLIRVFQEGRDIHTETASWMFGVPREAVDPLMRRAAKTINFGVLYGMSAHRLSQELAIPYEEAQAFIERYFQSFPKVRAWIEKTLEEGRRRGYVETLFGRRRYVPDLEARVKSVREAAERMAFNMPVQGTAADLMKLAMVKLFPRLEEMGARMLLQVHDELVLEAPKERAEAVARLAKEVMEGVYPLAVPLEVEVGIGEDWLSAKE

CH1 [3] = assay: Cytotoxicity measured in human ovarian cell line CH1 using sulforhodamine B (SRB) assay.; assay type: functional, cell-based
Summary of the method: (§1)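 SRB growth-inhibition assay in human ovarian carcinoma cells: 3000–6000 cells/well attached overnight, then salts (dissolved at 500 μM in water) added in quadruplicate at final 0.05, 0.25, 1, 5 and 25 μM. After 96 h, cells fixed with ice-cold 10% TCA and stained with 0.4% SRB. Mean A540 expressed as % of untreated control; IC50 = concentration giving 50% growth inhibition.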

[4] = target: DNA polymerase I, thermostable (Thermus aquaticus) (UniProt P19821); assay: Inhibitory activity against taq polymerase at 50 uM; No inhibition
A2780 [5] = assay: Cytotoxicity measured in human ovarian cell line A2780 using sulforhodamine B (SRB) assay; assay type: functional, cell-based; summary of the method: as §1
SK-OV-3 [6] = assay: Cytotoxicity measured in human ovarian cell line SKOV-3 using sulforhodamine B (SRB) assay.; assay type: functional, cell-based; summary of the method: as §1
[7] = target: DNA polymerase I, thermostable (Thermus aquaticus) (UniProt P19821); assay: Inhibitory activity against taq polymerase at 20 uM; No inhibition
[8] = target: DNA polymerase I, thermostable (Thermus aquaticus) (UniProt P19821); assay: Inhibitory activity against taq polymerase at 50 uM; Slight
A2780 [9] = assay: Cytotoxicity activity of the compound was measured in human ovarian cell line A2780 using sulforhodamine B (SRB) assay; assay type: functional, cell-based; summary of the method: as §1
SK-OV-3 [10] = assay: Cytotoxicity activity was measured in human ovarian cell line SKOV-3 using sulforhodamine B (SRB) assay; assay type: functional, cell-based; summary of the method: as §1
CH1 [11] = assay: Cytotoxicity activity was measured in human ovarian cell line CH1 using sulforhodamine B (SRB) assay; assay type: functional, cell-based; summary of the method: as §1
[12] = target: DNA polymerase I, thermostable (Thermus aquaticus) (UniProt P19821); assay: Inhibitory activity against taq polymerase at 50 uM; Significant

Sequence of Telomerase reverse transcriptase (O14746 whole entry): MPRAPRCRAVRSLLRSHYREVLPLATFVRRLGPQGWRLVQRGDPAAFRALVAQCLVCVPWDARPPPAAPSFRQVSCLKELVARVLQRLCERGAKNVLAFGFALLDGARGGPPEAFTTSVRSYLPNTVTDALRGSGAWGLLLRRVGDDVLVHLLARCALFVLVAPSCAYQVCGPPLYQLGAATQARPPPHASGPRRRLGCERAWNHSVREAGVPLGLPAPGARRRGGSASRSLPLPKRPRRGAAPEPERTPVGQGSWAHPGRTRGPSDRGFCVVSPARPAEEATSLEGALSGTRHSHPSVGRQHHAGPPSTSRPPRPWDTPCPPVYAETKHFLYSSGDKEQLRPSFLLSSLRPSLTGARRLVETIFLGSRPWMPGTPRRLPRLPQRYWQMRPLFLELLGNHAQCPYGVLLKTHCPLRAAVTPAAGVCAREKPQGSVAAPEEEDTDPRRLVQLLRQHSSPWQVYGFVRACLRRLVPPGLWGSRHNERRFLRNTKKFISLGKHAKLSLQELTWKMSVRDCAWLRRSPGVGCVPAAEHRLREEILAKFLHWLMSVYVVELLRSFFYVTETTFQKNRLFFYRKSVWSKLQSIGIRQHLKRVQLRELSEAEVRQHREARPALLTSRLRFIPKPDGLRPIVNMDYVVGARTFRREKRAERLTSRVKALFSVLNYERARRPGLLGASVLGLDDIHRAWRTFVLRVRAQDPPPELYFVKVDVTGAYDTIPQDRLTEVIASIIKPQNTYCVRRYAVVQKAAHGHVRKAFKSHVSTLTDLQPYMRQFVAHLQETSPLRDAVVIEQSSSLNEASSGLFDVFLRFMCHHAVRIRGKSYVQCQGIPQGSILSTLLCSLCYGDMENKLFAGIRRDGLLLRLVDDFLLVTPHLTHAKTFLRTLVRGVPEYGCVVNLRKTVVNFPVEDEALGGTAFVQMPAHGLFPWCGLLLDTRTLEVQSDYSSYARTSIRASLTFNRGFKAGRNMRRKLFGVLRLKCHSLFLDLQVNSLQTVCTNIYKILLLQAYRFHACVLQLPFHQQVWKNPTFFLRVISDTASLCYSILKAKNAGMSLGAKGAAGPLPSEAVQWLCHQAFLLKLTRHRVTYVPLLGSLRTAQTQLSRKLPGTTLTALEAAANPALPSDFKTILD

Row | Compound | IC50 [1] [µM] | inhibition [2] | inhibition [4] | inhibition [7] | inhibition [8] | inhibition [12] | IC50 (CH1 [3]) [µM] | IC50 (A2780 [5]) [µM] | IC50 (SK-OV-3 [6]) [µM] | IC50 (A2780 [9]) [µM] | IC50 (SK-OV-3 [10]) [µM] | IC50 (CH1 [11]) [µM]
1 | C[N+]1(CCC(=O)Nc2ccc3c(c2)C(=O)c2cc(NC(=O)CC[N+]4(C)CCCCC4CO)ccc2-3)CCCCC1CO (stereo not drawn) | 33 | inactive | inactive | inactive |  |  | 4.2 | 3.75 | 4.3 |  |  | 
2 | O=C(CCN1CCCCC1CCO)Nc1ccc2c(c1)C(=O)c1cc(NC(=O)CCN3CCCCC3CCO)ccc1-2 (stereo not drawn) | 16.5 | inactive | inactive | inactive |  |  | 14.5 | > 25 | 20 |  |  | 
3 | CCN1CCN(CCC(=O)Nc2ccc3c(c2)C(=O)c2cc(NC(=O)CCN4CCN(CC)CC4)ccc2-3)CC1 | 17 | inactive | inactive | inactive |  |  | > 25 | > 25 | > 25 |  |  | 
4 | CC1CCCC[N+]1(C)CCC(=O)Nc1ccc2c(c1)C(=O)c1cc(NC(=O)CC[N+]3(C)CCCCC3C)ccc1-2 (stereo not drawn) | > 20 | inactive |  | inactive | Weak inhibition |  | 2.6 | 4.85 | 3.95 |  |  | 
5 | O=C(CCN1CCN(c2ccccc2)CC1)Nc1ccc2c(c1)C(=O)c1cc(NC(=O)CCN3CCN(c4ccccc4)CC3)ccc1-2 | > 50 | inactive | inactive | inactive |  |  | > 25 | > 25 | > 25 |  |  | 
6 | C[N+]1(CCC(=O)Nc2ccc3c(c2)C(=O)c2cc(NC(=O)CC[N+]4(C)CCC(O)CC4)ccc2-3)CCC(O)CC1 (stereo not drawn) | > 20 | inactive |  | inactive | Weak inhibition |  |  | 2.4 |  |  | 4.7 | 1.95
7 | O=C(CCN1CCN(c2ccccn2)CC1)Nc1ccc2c(c1)C(=O)c1cc(NC(=O)CCN3CCN(c4ccccn4)CC3)ccc1-2 | > 50 | inactive | inactive | inactive |  |  | > 25 | > 25 | > 25 |  |  | 
8 | O=C(CCN1CCN(Cc2ccccc2)CC1)Nc1ccc2c(c1)C(=O)c1cc(NC(=O)CCN3CCN(Cc4ccccc4)CC3)ccc1-2 | > 50 | inactive | inactive | inactive |  |  | > 25 | > 25 | > 25 |  |  | 
9 | CC1CC[N+](C)(CCC(=O)Nc2ccc3c(c2)C(=O)c2cc(NC(=O)CC[N+]4(C)CCC(C)CC4)ccc2-3)CC1 (stereo not drawn) | > 20 | inactive |  | inactive | Weak inhibition |  | > 25 | 2.5 | 3.75 |  |  | 
10 | CC[N+](C)(CC)CCC(=O)Nc1ccc2c(c1)C(=O)c1cc(NC(=O)CC[N+](C)(CC)CC)ccc1-2 | 25.4 | inactive | inactive | inactive |  |  | 2.45 | 3.7 | 2.4 |  |  | 
11 | CC1CCCCN1CCC(=O)Nc1ccc2c(c1)C(=O)c1cc(NC(=O)CCN3CCCCC3C)ccc1-2 (stereo not drawn) | 12 | inactive | inactive | inactive |  |  | 1.8 | 10.5 | 12 |  |  | 
12 | C[N+](C)(C)CCC(=O)Nc1ccc2c(c1)C(=O)c1cc(NC(=O)CC[N+](C)(C)C)ccc1-2 | 18.5 | inactive | inactive | inactive |  |  | 1.95 | 2.25 | 1.95 |  |  | 
13 | CCN(CC)CCC(=O)Nc1ccc2c(c1)C(=O)c1cc(NC(=O)CCN(CC)CC)ccc1C2=O |  |  |  |  |  |  |  | 2.15 |  |  |  | 
14 | O=C(CCN1CCCCC1)Nc1ccc2c(c1)C(=O)c1cc(NC(=O)CCN3CCCCC3)ccc1-2 | 9 | inactive | inactive | inactive |  |  | 7.6 | 11 | 11 |  |  | 
15 | C[N+]1(CCC(=O)Nc2ccc3c(c2)C(=O)c2cc(NC(=O)CC[N+]4(C)CCOCC4)ccc2-3)CCOCC1 | 27.3 | inactive | inactive | inactive |  |  | 2.15 | 2.55 | 2.45 |  |  | 
16 | O=C(CCN1CCCCC1CO)Nc1ccc2c(c1)C(=O)c1cc(NC(=O)CCN3CCCCC3CO)ccc1-2 (stereo not drawn) | 8 | inactive | inactive | inactive |  |  | 14 | 13 | 15 |  |  | 
17 | C[N+]1(CCC(=O)Nc2ccc3c(c2)C(=O)c2cc(NC(=O)CC[N+]4(C)CCCCC4)ccc2-3)CCCCC1 | 21 | inactive | inactive | inactive |  |  | 5.2 | 4.3 | 3.9 |  |  | 

Now from value to molecule, other results behind:

Row | IC50 [1] [µM] | inhibition [2] | inhibition [4] | inhibition [7] | inhibition [8] | inhibition [12] | Compound | IC50 (CH1 [3]) [µM] | IC50 (A2780 [5]) [µM] | IC50 (SK-OV-3 [6]) [µM] | IC50 (A2780 [9]) [µM] | IC50 (SK-OV-3 [10]) [µM] | IC50 (CH1 [11]) [µM]
18 | > 20 | inactive |  | inactive | Weak inhibition |  | CCC1CCCC[N+]1(C)CCC(=O)Nc1ccc2c(c1)C(=O)c1cc(NC(=O)CC[N+]3(C)CCCCC3CC)ccc1-2 (stereo not drawn) | 2.35 | 2.9 | 2.6 |  |  | 
19 | 44 | inactive | inactive | inactive |  |  | CN1CCN(CCC(=O)Nc2ccc3c(c2)C(=O)c2cc(NC(=O)CCN4CCN(C)CC4)ccc2-3)CC1 | > 25 |  | > 25 | > 25 |  | 
20 | 16.2 | inactive | inactive | inactive |  |  | CN(C)CCC(=O)Nc1ccc2c(c1)C(=O)c1cc(NC(=O)CCN(C)C)ccc1-2 | 8.5 | 12 | 8.2 |  |  | 
21 | > 50 | inactive | inactive | inactive |  |  | O=C(CCN1CCOCC1)Nc1ccc2c(c1)C(=O)c1cc(NC(=O)CCN3CCOCC3)ccc1-2 | > 25 | > 25 | > 25 |  |  | 
22 | > 50 | inactive | inactive | inactive |  |  | O=C(CCN1CCN(c2ncccn2)CC1)Nc1ccc2c(c1)C(=O)c1cc(NC(=O)CCN3CCN(c4ncccn4)CC3)ccc1-2 | > 25 | > 25 | > 25 |  |  | 
23 | 14 | inactive | inactive | inactive |  |  | CCC1CCCCN1CCC(=O)Nc1ccc2c(c1)C(=O)c1cc(NC(=O)CCN3CCCCC3CC)ccc1-2 (stereo not drawn) | 2.15 | 2.2 | 3.15 |  |  | 
24 | > 20 | inactive |  | inactive |  | Significant | C[N+]1(CCC(=O)Nc2ccc3c(c2)C(=O)c2cc(NC(=O)CC[N+]4(C)CCCCC4CCO)ccc2-3)CCCCC1CCO (stereo not drawn) | 3.15 | 5.2 | 5.2 |  |  | 
25 | > 20 | inactive | inactive | inactive |  |  | CC1CCN(CCC(=O)Nc2ccc3c(c2)C(=O)c2cc(NC(=O)CCN4CCC(C)CC4)ccc2-3)CC1 | > 25 | 2.2 | 7.6 |  |  | 
26 | 18.5 | inactive | inactive | inactive |  |  | O=C(CCN1CCC(O)CC1)Nc1ccc2c(c1)C(=O)c1cc(NC(=O)CCN3CCC(O)CC3)ccc1-2 | > 25 | > 25 | > 25 |  |  | 
27 | 15.5 | inactive | inactive | inactive |  |  | CCN(CC)CCC(=O)Nc1ccc2c(c1)C(=O)c1cc(NC(=O)CCN(CC)CC)ccc1-2 | 8 | 14 | 9.65 |  |  | 
